Screening data (PubChem BioAssay)
Dynein transport: dynein cargo transport inhibition; 3617.4 mouse cells, GR-EGFP nuclear translocation imaging; test concentration mostly 20 µM; stimulated with dexamethasone, 1 µM; hits give low values; hit rate 0.47% among 220,000; z-score, hits read low;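 active = plate z-score of nuclear minus cytoplasmic receptor signal below a set negative limit, without overly bright fluorescence or cell loss, cut at about -3.5 in these data, passing the limit was not always enough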;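 also: z-score of nuclear minus cytoplasmic ring GR-EGFP intensity difference per well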
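Buffer or medium: Induction medium lacking tetracycline, stripped serum | Also added: Dexamethasone agonist, 1.0 µM final, for 30 min | Timing: 48 h induction, 1 h compound, 30 min dex at 37 °C | Detection: Formaldehyde fixation, Hoechst nuclear stain, 10x automated fluorescence imaging | Measure: Nuclear versus cytoplasmic GR-EGFP signal, averaged per well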
UPR CHOP act: activators of apoptotic arm of unfolded protein response (CHOP); CHO-CHOP luciferase reporter, UPR activation, luminescence; percent of tunicamycin response over DMSO baseline; activation, % at 10 µM; hit rate 0.34% among 330,000;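 active = at 10 µM dose, activation of 40% or more, normalized to positive control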;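 also: 100% = tunicamycin at 10 µg/mL and 0% = DMSO alone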
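System: CHO-CHOP luciferase reporter cell line | Buffer or medium: F12 medium containing 10% fetal bovine serum | Doses: One dose, 10 µM in 0.5% DMSO | Times: 6 h compound exposure at 37 °C after overnight seeding | Signal: Luciferase luminescence | Read-out: % activation vs tunicamycin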
CHOP inhibitor: inhibitors of CHOP induction in ER stress response; CHO-K1 CHOP-promoter luciferase, tunicamycin-induced, 15-18 h; inhibition, % at 10 µM; AID 2732; hit rate 3.8% among 220,000;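 active = compounds that reduced the stress-induced luciferase reporter signal by more than about 70% of percent inhibition, limit read from the data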;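 also: 0% = tunicamycin plus vehicle and 100% = wells without tunicamycin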
T cruzi repl: blocks replication of Trypanosoma cruzi; T. cruzi beta-gal in NIH3T3, luminescence, 90 h; inhibition, % (test concentration not listed); hit rate 1.4% among 300,000; AID 1885;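 active = mean inhibition across valid replicates above about 55%, limit read from the data; inconclusive = mean below that limit but half or more replicates reach it; inactive = mean below it, under half of replicates reach it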;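 also: signal also drops with host cell toxicity which is not excluded here; 0% = plate median of DMSO wells and 100% = zero luminescence signal; higher percent means less beta-gal luminescence so fewer parasites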
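System: mouse NIH/3T3 fibroblasts infected with β-gal-expressing T. cruzi Tulahuen C4 / Input: NIH/3T3 cells, 5,000 per well / Buffer or medium: Low-serum DMEM with 2% FBS / Probe or stimulus: 5000 reporter trypomastigotes per well / Schedule: ≥90 h infection period, 3 h prior cell attachment / Measured by: GalScreen luminescence, 60 min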
Lmaj promast: Leishmania major promastigote growth inhibition; AID 1063; hit rate 9% among 200,000; Leishmania major promastigotes, resazurin fluorescence viability; inhibition, % at 10 µM; in the data active = inhibition above about 50%;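 also: promastigotes grown with compound for 44 hours at 28 °C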
XBP1 UPR activ: activators of adaptive arm of unfolded protein response (XBP1); hit rate 0.33% among 330,000; AID 463104; activation, % at 20 µM; CHO-XBP1 luciferase reporter, IRE1-XBP1 UPR activation, luminescence; percent of tunicamycin response, DMSO as zero;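 active = versus positive control, 20 µM dose yields 30% or more activation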;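 also: 100% = tunicamycin at 10 µg/mL and 0% = DMSO only wells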
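assay system = CHO-XBP1 luciferase reporter cells | amount = 1000 cells/well | buffer or medium = F12 plus 10% FBS | compound dosing = single point, 20 µM final compound, 1% DMSO | incubation = 16-18 h cell attachment at 37 °C, then 6 h compound exposure | detection = Steady-Glo luminescence read | controls = tunicamycin 10 µg/mL and vehicle-only wells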
L major 1uM: L. major promastigote growth inhibition, 1 uM repeat. shares compounds with Lmaj promast. resazurin fluorescence, 48 h. inhibition, % at 1 µM. hit rate 13% among 1,100;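 active = inhibition above about 50% in both repeat tests, limit read from the data; inconclusive = one repeat under the set limit, the other over it; inactive = both repeats under the set limit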
Numbers without * were called inactive. Only a selection was taken, and hits are over-represented in it overall.

Screening NC(=O)c1cn(C2OC(CO)C(O)C2O)c2ncnc(N)c12 (centres undefined) returned Dynein transport 0.5, UPR CHOP act -4, CHOP inhibitor 105*, T cruzi repl 57*, Lmaj promast 99*, XBP1 UPR activ 1 and L major 1uM 97*.
`CC1CCCCC1NC1CCN(C)CC1` (centres undefined) gave UPR CHOP act -1, T cruzi repl -16 and XBP1 UPR activ -9.
O=C1NC(=O)N(Cc2ccccc2)C(=O)/C1=C/c1cnc(-c2ccccc2)nc1 was read as Dynein transport 0.78, UPR CHOP act 0, CHOP inhibitor -3, T cruzi repl -1, Lmaj promast -3 and XBP1 UPR activ -1.
For COc1ccccc1CN1CCCC(C(=O)c2ccccc2SC)C1 (centres undefined) the results were Dynein transport 0.073, UPR CHOP act 1, CHOP inhibitor 34, T cruzi repl 60*, Lmaj promast 68* and XBP1 UPR activ -1.
Screening C[C@H]1CCC/C=C/C2C[C@H](O)CC2[C@H](O)/C=C/C(=O)O1 (some centres undefined) returned Dynein transport 0.44, UPR CHOP act 107*, T cruzi repl 51, Lmaj promast -7 and XBP1 UPR activ 14.
`Fc1ccc2c(c1)nnn2C1CCN(Cc2nnnn2CCc2ccccc2)CC1` gave Dynein transport -0.68, UPR CHOP act 1, CHOP inhibitor 27, T cruzi repl 2, Lmaj promast 4 and XBP1 UPR activ -1.
`CCOC(=O)C1(CCc2ccccc2)CCN(Cc2cccc3cnccc23)CC1` gave Dynein transport -0.76, UPR CHOP act 0, CHOP inhibitor 2, T cruzi repl 25, Lmaj promast 82* and XBP1 UPR activ -3.
For Cc1cc(OC(=O)c2ccco2)c2c3c(c(=O)oc2c1)CCCC3 the results were Dynein transport 2.1, UPR CHOP act 3, CHOP inhibitor 76*, T cruzi repl -10, Lmaj promast 10 and XBP1 UPR activ -2.
`Cc1nc2c(=O)n(C)c(=O)nc-2n(C)n1` gave Dynein transport -0.74, UPR CHOP act -6, T cruzi repl 31, Lmaj promast 101*, XBP1 UPR activ -9 and L major 1uM 101*.
`O=C(CCNC(=O)N1C[C@H]2C[C@@H](C1)c1cccc(=O)n1C2)Nc1ccc(F)cc1` gave UPR CHOP act 1, T cruzi repl 2 and XBP1 UPR activ -2.
`Clc1ccc(-c2nc3ccc(Cl)cn3c2CN2CCOCC2)cc1` gave Dynein transport 0.49, UPR CHOP act -2, CHOP inhibitor 7, T cruzi repl 26, Lmaj promast 53* and XBP1 UPR activ -5.
COc1ccc(C(=O)Oc2cccc3cccnc23)cc1S(=O)(=O)N1CCOCC1 was read as Dynein transport 0.03, UPR CHOP act 1, CHOP inhibitor -2, T cruzi repl -47, Lmaj promast 98* and XBP1 UPR activ 5.
`Cc1cccc(OP(=O)(Nc2cccnc2)Oc2cccc(C)c2)c1` gave Dynein transport -0.25, UPR CHOP act -2, CHOP inhibitor -12, T cruzi repl 53, Lmaj promast 92*, XBP1 UPR activ 1 and L major 1uM inconclusive.
For Cc1cc(OC(=O)c2cccs2)c2c3c(c(=O)oc2c1)CCCC3 the results were Dynein transport -0.63, UPR CHOP act -2, CHOP inhibitor 18, T cruzi repl -5, Lmaj promast 0 and XBP1 UPR activ 0.
For C=CC[N+]1(C)C2CCC1CC(O)C2 (centres undefined) the results were Dynein transport 0.05, UPR CHOP act -3, CHOP inhibitor -1, T cruzi repl -10, Lmaj promast -5 and XBP1 UPR activ 8.
O=C(c1ccco1)c1cn(Cc2ccc(Cl)cc2)c2ccccc12 was read as Dynein transport -0.83, UPR CHOP act 1, CHOP inhibitor 51, T cruzi repl -12, Lmaj promast 80* and XBP1 UPR activ -2.
`Cc1nc2ccccc2c(=O)n1-c1cccc([N+](=O)[O-])c1` gave UPR CHOP act 0, T cruzi repl -6 and XBP1 UPR activ 0.
`C[n+]1c(-c2ccccc2)cc(CCCCc2cc(-c3ccccc3)[n+](C)c(-c3ccccc3)c2)cc1-c1ccccc1` gave Dynein transport 0.75, UPR CHOP act -2, CHOP inhibitor 7, Lmaj promast 100*, XBP1 UPR activ 2 and L major 1uM 95*.
For Cc1ccsc1C(=O)C1CCCN(Cc2cnn(C)c2)C1 (centres undefined) the results were Dynein transport -1, UPR CHOP act 0, CHOP inhibitor 24, T cruzi repl 32, Lmaj promast 34 and XBP1 UPR activ -2.
`CCOC(=O)c1c(-n2c(C)cc(/C=C3\C(=O)NC(=O)N(C)C3=O)c2C)sc2c1CCCC2` gave Dynein transport 0.16, UPR CHOP act 1, CHOP inhibitor 77*, T cruzi repl 14, Lmaj promast 93* and XBP1 UPR activ -1.
For COc1ccc(-c2cc(-c3ccccc3)[n+](C)c(-c3ccccc3)c2)cc1 the results were Dynein transport -1.2, UPR CHOP act 1, CHOP inhibitor -14, T cruzi repl 55*, Lmaj promast 100*, XBP1 UPR activ 2 and L major 1uM 11.
CCOC(=O)C1(CCc2ccccc2)CCN(C(C)CSC)CC1 (centres undefined) was read as T cruzi repl -2.
Screening CN1CCN(/N=C/c2c(O)n(Cc3ccc(F)cc3)c(=O)[nH]c2=O)CC1 returned Dynein transport -0.34, UPR CHOP act 1, CHOP inhibitor -1, T cruzi repl 26 and XBP1 UPR activ 0.
`COC(=O)C1CN(C#N)N(c2ccc(Cl)cc2)C12c1ccccc1-c1ccccc12` (centres undefined) gave Dynein transport -3.9, UPR CHOP act -10, T cruzi repl 43, Lmaj promast 100*, XBP1 UPR activ -7 and L major 1uM 101*.
Nc1ncnc2c1ncn2[C@@H]1O[C@H](COP(=O)(O)CP(=O)(O)OP(=O)(O)O)[C@H](O)C1O (some centres undefined) was read as CHOP inhibitor 15.
Screening CSc1ccc(CNC2CN3CCC2CC3)cc1 (centres undefined) returned Dynein transport -0.36, UPR CHOP act 0, CHOP inhibitor 25, T cruzi repl 9, Lmaj promast 100*, XBP1 UPR activ -4 and L major 1uM 66*.
Screening Cc1cc(N2CCCCC2)ccc1C=C1C(=O)N(C)C(=S)N(C)C1=O returned Dynein transport -2.2, UPR CHOP act 0, CHOP inhibitor -1, T cruzi repl 4, Lmaj promast 100* and XBP1 UPR activ -2.
COc1ccc(CCN(C)Cc2ccc(F)cc2F)cc1OC was read as Dynein transport 1.5, UPR CHOP act 0, CHOP inhibitor 16, T cruzi repl 35, Lmaj promast 5 and XBP1 UPR activ 0.
